The record followed here is ChEMBL document CHEMBL1133105, “Antimalarial, antitrypanosomal, and antileishmanial activities and cytotoxicity of bis(9-amino-6-chloro-2-methoxyacridines): influence of the linker” (J Med Chem, 2000).

The first assay deals with Trypanosoma cruzi. Nature of the assay: In Vitro evaluation for the percentage of activity towards Trypanosoma cruzi at 6.25 uM Concentration; Toxic upon mouse primary peritoneal macrophages. It is filed as functional, organism-based.
Settings: not given
In a few lines:
(§1)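 Mouse peritoneal macrophages, 30 000/well, infected after 24 h with about 100 000 T. cruzi trypomastigotes per well plus 2-fold drug dilutions (12.5–1.56 µM). Incubated 4 days at 37 °C, 5% CO2. Methanol-fixed, Giemsa-stained and scored microscopically as % reduction of total parasite load (free trypomastigotes plus intracellular amastigotes) versus untreated controls.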
On to `COc1ccc2nc3cc(Cl)ccc3c(NCCCN(CCCNc3c4ccc(Cl)cc4nc4ccc(OC)cc34)C(=O)CCN3CCOCC3)c2c1`, for which the Cytotoxicity entry was “Toxic”.

As for `COc1ccc2nc3cc(Cl)ccc3c(NCCCN(CCCNc3c4ccc(Cl)cc4nc4ccc(OC)cc34)C(=O)CCN3CCCCC3)c2c1`, the Cytotoxicity entry is “Toxic”.

In the next assay the test system is Trypanosoma cruzi. Nature of the assay: Percentage of activity against Trypanosoma cruzi at 12.5 uM; Toxic upon mouse primary peritoneal macrophages. It is filed as functional, organism-based.
Settings: not given
In a few lines: as §1
Turning to `COc1ccc2nc3cc(Cl)ccc3c(NCCCN(CCCNc3c4ccc(Cl)cc4nc4ccc(OC)cc34)C(=O)CCN3CCOCC3)c2c1`, the Cytotoxicity result was “Toxic”.

In the case of `COc1ccc2nc3cc(Cl)ccc3c(NCCCN(CCCNc3c4ccc(Cl)cc4nc4ccc(OC)cc34)C(=O)CCN3CCCCC3)c2c1`, the Cytotoxicity result is “Toxic”.

The next assay deals with Leishmania infantum. Nature of the assay: Percentage of activity against Leishmania infantum at 12.5 uM Concentration; Toxic upon mouse primary peritoneal macrophages. The assay is classed as functional, organism-based.
Settings: not given
The procedure, abridged: (§2)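 Starch-stimulated mouse peritoneal macrophages, 30 000/well, infected after 24 h with spleen-derived L. infantum amastigotes (10:1) together with 2-fold drug dilutions (12.5–1.56 µM). Incubated 7 days at 37 °C, 5% CO2. Wright-stained slides scored microscopically as % reduction of total parasite load or of infected macrophages. Uninfected treated cultures judged microscopically for macrophage toxicity.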
Turning to `COc1ccc2nc3cc(Cl)ccc3c(NCCCN(CCCNc3c4ccc(Cl)cc4nc4ccc(OC)cc34)C(=O)CCN3CCOCC3)c2c1`, the Cytotoxicity entry is “Toxic”.

`COc1ccc2nc3cc(Cl)ccc3c(NCCCN(CCCNc3c4ccc(Cl)cc4nc4ccc(OC)cc34)C(=O)CCN3CCCCC3)c2c1`: the Cytotoxicity entry is “Toxic”.

The subject of the next assay is MRC5. Nature of the assay: Cytotoxicity on MRC-5 cells at 3.13 uM. It is filed as functional. The conditions noted are these: Homo sapiens. In a few lines: (§3)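 MRC-5 human diploid embryonic lung cells seeded at 5 000/well, washed after 24 h, then given 2-fold drug dilutions (25, 12.5, 6.25, 3.13 µM) in RPMI + 5% FCS, final DMSO below 0.5%. Incubated 7 days at 37 °C, 5% CO2. MTT colorimetric read-out, scored as % reduction of absorbance at 540 nm versus untreated controls.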
`COc1ccc2nc3cc(Cl)ccc3c(NCCCN(CCCNc3c4ccc(Cl)cc4nc4ccc(OC)cc34)C(=O)CCN3CCOCC3)c2c1`: the cytotoxicity at 3.13 µM turned out to be 80%.

In the case of `COc1ccc2nc3cc(Cl)ccc3c(NCCCN(CCCNc3c4ccc(Cl)cc4nc4ccc(OC)cc34)C(=O)CCN3CCCCC3)c2c1`, the cytotoxicity at 3.13 µM came out at 42%.

The next assay has as its system MRC5. Nature of the assay: Cytotoxicity on MRC-5 cells at 25 uM. It is filed as functional. Conditions: Homo sapiens. The procedure, abridged:
as §3
As for `COc1ccc2nc3cc(Cl)ccc3c(NCCCN(CCCNc3c4ccc(Cl)cc4nc4ccc(OC)cc34)C(=O)CCN3CCOCC3)c2c1`, the cytotoxicity at 25 µM amounted to 100%.

As for `COc1ccc2nc3cc(Cl)ccc3c(NCCCN(CCCNc3c4ccc(Cl)cc4nc4ccc(OC)cc34)C(=O)CCN3CCCCC3)c2c1`, the cytotoxicity at 25 µM was determined as 78%.

The next assay deals with Trypanosoma brucei. Nature of the assay: Percentage of activity against Trypanosoma brucei at 6.25 uM.
Settings: not given
The assay is classed as functional. The procedure, abridged:
(§4)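 Bloodstream-form T. brucei in HMI-9 medium, 10 000 parasites/well, exposed to 12.5, 6.25, 3.13 and 1.56 µM drug for 4 days. Read-out is % inhibition of parasite multiplication. Macrophage toxicity judged on mouse primary peritoneal macrophages.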
With `COc1ccc2nc3cc(Cl)ccc3c(NCCCN(CCCNc3c4ccc(Cl)cc4nc4ccc(OC)cc34)C(=O)CCN3CCOCC3)c2c1`, the “Inhibition of parasite multiplication” value amounted to 100%.

On to `COc1ccc2nc3cc(Cl)ccc3c(NCCCN(CCCNc3c4ccc(Cl)cc4nc4ccc(OC)cc34)C(=O)CCN3CCCCC3)c2c1`, for which the “Inhibition of parasite multiplication” value is on record as 100%.

The next assay has as its system MRC5. Nature of the assay: Cytotoxicity on MRC-5 cells at 12.5 uM. It is filed as functional. The conditions noted are these: Homo sapiens. The procedure, abridged: as §3
In turn, `COc1ccc2nc3cc(Cl)ccc3c(NCCCN(CCCNc3c4ccc(Cl)cc4nc4ccc(OC)cc34)C(=O)CCN3CCOCC3)c2c1` gave a cytotoxicity at 12.5 µM of 100%.

`COc1ccc2nc3cc(Cl)ccc3c(NCCCN(CCCNc3c4ccc(Cl)cc4nc4ccc(OC)cc34)C(=O)CCN3CCCCC3)c2c1` showed a cytotoxicity at 12.5 µM of 71%.

The next assay relates to Trypanosoma cruzi. Nature of the assay: In Vitro evaluation for the percentage of activity towards Trypanosoma cruzi at 3.13 uM Concentration; Toxic upon mouse primary peritoneal macrophages. The assay is classed as functional, organism-based.
Settings: not given
In a few lines:
as §1
As for `COc1ccc2nc3cc(Cl)ccc3c(NCCCN(CCCNc3c4ccc(Cl)cc4nc4ccc(OC)cc34)C(=O)CCN3CCCCC3)c2c1`, the Cytotoxicity result is “Toxic”.

Another assay has as its system Trypanosoma cruzi. Nature of the assay: Percentage of activity against Trypanosoma cruzi at 1.56 uM.
Settings: not given
The assay is classed as functional. The procedure, abridged:
as §1
`COc1ccc2nc3cc(Cl)ccc3c(NCCCN(CCCNc3c4ccc(Cl)cc4nc4ccc(OC)cc34)C(=O)CCN3CCOCC3)c2c1`: the Parasite load reduction is 40%.

Take `COc1ccc2nc3cc(Cl)ccc3c(NCCCN(CCCNc3c4ccc(Cl)cc4nc4ccc(OC)cc34)C(=O)CCN3CCCCC3)c2c1`: the Parasite load reduction is 40%.

A further assay relates to Leishmania infantum. Nature of the assay: Percentage of activity against Leishmania infantum at 6.25 uM; Toxic upon mouse primary peritoneal macrophages. The assay is classed as functional, organism-based.
Settings: not given
The procedure, abridged: as §2
Take `COc1ccc2nc3cc(Cl)ccc3c(NCCCN(CCCNc3c4ccc(Cl)cc4nc4ccc(OC)cc34)C(=O)CCN3CCOCC3)c2c1`: the Cytotoxicity entry is “Toxic”.

Consider `COc1ccc2nc3cc(Cl)ccc3c(NCCCN(CCCNc3c4ccc(Cl)cc4nc4ccc(OC)cc34)C(=O)CCN3CCCCC3)c2c1`, for which the Cytotoxicity entry is “Toxic”.

The test system of a further assay is Trypanosoma brucei. Nature of the assay: Percentage of activity against Trypanosoma brucei at 12.5 uM. The assay is classed as functional.
Settings: not given
In a few lines:
as §4
`COc1ccc2nc3cc(Cl)ccc3c(NCCCN(CCCNc3c4ccc(Cl)cc4nc4ccc(OC)cc34)C(=O)CCN3CCOCC3)c2c1`: the “Inhibition of parasite multiplication” value came to 100%.

The next assay concerns MRC5. Nature of the assay: Cytotoxicity on MRC-5 cells at 6.25 uM. It is filed as functional. The conditions noted are these: Homo sapiens. In a few lines:
as §3
Take `COc1ccc2nc3cc(Cl)ccc3c(NCCCN(CCCNc3c4ccc(Cl)cc4nc4ccc(OC)cc34)C(=O)CCN3CCOCC3)c2c1`: the cytotoxicity at 6.25 µM stood at 100%.

As to `COc1ccc2nc3cc(Cl)ccc3c(NCCCN(CCCNc3c4ccc(Cl)cc4nc4ccc(OC)cc34)C(=O)CCN3CCCCC3)c2c1`, the cytotoxicity at 6.25 µM was determined as 57%.

The next assay concerns Leishmania infantum. Nature of the assay: In Vitro evaluation for the percentage of activity towards Leishmania infantum at 1.56 uM Concentration; Toxic upon mouse primary peritoneal macrophages. The assay is classed as functional, organism-based.
Settings: not given
The procedure, abridged:
as §2
On to `COc1ccc2nc3cc(Cl)ccc3c(NCCCN(CCCNc3c4ccc(Cl)cc4nc4ccc(OC)cc34)C(=O)CCN3CCOCC3)c2c1`, for which the Cytotoxicity result was “Toxic”.

Turning to `COc1ccc2nc3cc(Cl)ccc3c(NCCCN(CCCNc3c4ccc(Cl)cc4nc4ccc(OC)cc34)C(=O)CCN3CCCCC3)c2c1`, the Cytotoxicity entry is “Toxic”.

The next assay deals with Trypanosoma brucei. Nature of the assay: Percentage of activity against Trypanosoma brucei at 1.56 uM. The assay is classed as functional.
Settings: not given
In a few lines:
as §4
Consider `COc1ccc2nc3cc(Cl)ccc3c(NCCCN(CCCNc3c4ccc(Cl)cc4nc4ccc(OC)cc34)C(=O)CCN3CCOCC3)c2c1`, for which the “Percent inhibition of parasite multiplication” value amounted to 100%.

On to `COc1ccc2nc3cc(Cl)ccc3c(NCCCN(CCCNc3c4ccc(Cl)cc4nc4ccc(OC)cc34)C(=O)CCN3CCCCC3)c2c1`, for which the “Percent inhibition of parasite multiplication” value is 100%.

The next assay relates to Plasmodium falciparum. Nature of the assay: In vitro sensitivity for Plasmodium falciparum FcB1R. The assay is classed as functional, organism-based.
Settings: not given
In a few lines: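 Asynchronous P. falciparum cultures in human erythrocytes (0.5% parasitemia, 1% haematocrit) exposed to serially diluted drug for 24 h at 37 °C. [3H]hypoxanthine (0.5 µCi/well) then added for a further 24 h. Uptake compared with drug-free controls on the same plate. IC50 taken from the concentration–response curve, averaged over independent experiments. DMSO ≤0.1%.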
Broadly, the IC50 is the point on the concentration scale where inhibition reaches its midpoint. A higher IC50 goes with a need for much substance. In turn, `COc1ccc2nc3cc(Cl)ccc3c(NCCCN(CCCNc3c4ccc(Cl)cc4nc4ccc(OC)cc34)C(=O)CCN3CCOCC3)c2c1` registered an IC50 of 0.026 µM.

Compound `COc1ccc2nc3cc(Cl)ccc3c(NCCCN(CCCNc3c4ccc(Cl)cc4nc4ccc(OC)cc34)C(=O)CCN3CCCCC3)c2c1` displayed an IC50 of 0.067 µM.

For a further assay, the system named is Trypanosoma cruzi. Nature of the assay: Percentage of activity against Trypanosoma cruzi at 3.13 uM. It is filed as functional.
Settings: not given
The procedure, abridged: as §1
Consider `COc1ccc2nc3cc(Cl)ccc3c(NCCCN(CCCNc3c4ccc(Cl)cc4nc4ccc(OC)cc34)C(=O)CCN3CCOCC3)c2c1`, for which the “Reduction of T. cruzi parasite load” value was found to be 60%.

The next assay concerns Leishmania infantum. Nature of the assay: In Vitro evaluation for the percentage of activity towards Leishmania infantum at 3.13 uM Concentration; Toxic upon mouse primary peritoneal macrophages.
Settings: not given
The assay is classed as functional, organism-based. The procedure, abridged:
as §2
As to `COc1ccc2nc3cc(Cl)ccc3c(NCCCN(CCCNc3c4ccc(Cl)cc4nc4ccc(OC)cc34)C(=O)CCN3CCOCC3)c2c1`, the Cytotoxicity entry was “Toxic”.

With `COc1ccc2nc3cc(Cl)ccc3c(NCCCN(CCCNc3c4ccc(Cl)cc4nc4ccc(OC)cc34)C(=O)CCN3CCCCC3)c2c1`, the Cytotoxicity entry was “Toxic”.

A further assay has as its system Trypanosoma brucei. Nature of the assay: Percentage of activity against Trypanosoma brucei at 3.13 uM. The assay is classed as functional.
Settings: not given
In a few lines:
as §4
Compound `COc1ccc2nc3cc(Cl)ccc3c(NCCCN(CCCNc3c4ccc(Cl)cc4nc4ccc(OC)cc34)C(=O)CCN3CCOCC3)c2c1` returned a Parasite growth inhibition of 100%.

`COc1ccc2nc3cc(Cl)ccc3c(NCCCN(CCCNc3c4ccc(Cl)cc4nc4ccc(OC)cc34)C(=O)CCN3CCCCC3)c2c1` displayed a Parasite growth inhibition of 100%.
